The record followed here is ChEMBL document CHEMBL1154705, “Modulation of carcinogen metabolizing enzymes by new fused heterocycles pendant to 5,6,7,8-tetrahydronaphthalene derivatives” (Eur J Med Chem, 2010).

Calls of active or inactive are those of the source. The calls are words filed in the database; no cut-off is given here. Bounds are passed on as bounds.

A word on the IC50: it is the concentration at which inhibition is half-maximal. The low end stands for higher potency, the high end for lower potency. By inhibition is commonly meant the percentage by which the read-out fell short of the control.

Test [1] has as its system Lymphocyte. The test is described as follows: Inhibition of methyl methanesulphonate-induced DNA damage in human lymphocyte assessed as inhibition of tail moment at 10 ug/ml after 1 hr before MMS challenge measured after 3 hrs by comet assay. Type of test: functional, cell-based.
The nature of test [2]: Cytotoxicity against mouse Hepa-1c1c7 cells after 48 hrs by MTT assay. The class given is functional, cell-based. In outline: (§1)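 MTT reduction assay: cells seeded at 5 x10⁴ cells/well and incubated 48 h at 37 °C with various concentrations of compounds. Formazan solubilized in acidic isopropanol.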
Background: Tetrazolium assays rely on reduction of a dye to a coloured formazan, in cell work by metabolically active cells.

For test [3], the system named is Hepa-1c1c7. The test is described as follows: Induction of GST activity in mouse Hepa-1c1c7 cells at 10 ug/ml after 48 hrs by bicinchoninic acid assay. Type of test: cell-based. In outline:
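Hepa1c1c7 cells in DMEM with 10% FBS, 37 °C, 5% CO₂, treated 48 h with compounds (DMSO diluted 1000-fold). Total GST activity read kinetically at 340 nm. Activity normalized to protein by BCA and given relative to DMSO control (100%). Four repeats, mean ± S.D.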

Test [4] relates to Lymphocyte. The experiment in a line: Inhibition of methyl methanesulphonate-induced DNA damage in human lymphocyte assessed as tail length at 10 ug/ml after 1 hr before MMS challenge measured after 3 hrs by comet assay. The class given is functional.
Test [5] relates to Hepa-1c1c7. The experiment in a line: Antioxidant activity in mouse Hepa-1c1c7 cells assessed as increase in total thiol content at […] after 48 hrs. Type of test: functional, cell-based. The gist of the method:
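Hepa1c1c7 cells (1 x10⁶) exposed to compounds for 48 h (DMSO vehicle diluted 1000-fold; DMSO-treated cells as comparator). Total cellular thiols measured by glutathione disulfide reductase/DTNB enzymatic cycling. Four repeats, mean ± S.D.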

A short description of test [6]: Cytotoxicity against human lymphocytes after 48 hrs by MTT assay. The class given is functional, cell-based. The conditions noted are these: lymphocyte. In outline: as §1
Test [7] has as its system Hepa-1c1c7. The test is described as follows: Inhibition of CYP1A in mouse Hepa-1c1c7 cells at 1 ug/ml assessed as dealkylation rate of 3-cyano-7-ethoxycoumarin. The class given is cell-based.
Test [8] concerns the target T1, Epoxide hydrolase 1 (Mus musculus) (UniProt Q9D379).
T1 sequence (whole entry): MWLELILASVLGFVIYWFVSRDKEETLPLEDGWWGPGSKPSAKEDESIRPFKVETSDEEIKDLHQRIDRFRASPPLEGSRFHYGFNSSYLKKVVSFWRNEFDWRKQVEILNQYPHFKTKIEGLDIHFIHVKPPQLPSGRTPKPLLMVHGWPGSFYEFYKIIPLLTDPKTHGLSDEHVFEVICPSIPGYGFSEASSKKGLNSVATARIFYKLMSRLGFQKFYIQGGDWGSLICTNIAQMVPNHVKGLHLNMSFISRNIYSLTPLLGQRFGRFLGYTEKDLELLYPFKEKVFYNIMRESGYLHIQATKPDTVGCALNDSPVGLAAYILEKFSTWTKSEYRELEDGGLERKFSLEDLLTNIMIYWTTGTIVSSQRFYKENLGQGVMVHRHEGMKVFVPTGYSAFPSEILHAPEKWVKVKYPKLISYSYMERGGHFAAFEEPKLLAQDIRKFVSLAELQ
The experiment in a line: Induction of mEH enzyme in mouse Hepa-1c1c7 assessed as formation of 7(29,39-dihydroxy)propoxycoumarin at 10 µg/ml after 48 hrs.

Test [9] is described as follows: Antioxidant activity assessed as hydroxyl radical scavenging activity by ORAC assay. The class given is functional.
Test [10] in a line: Antioxidant activity assessed as peroxyl radical scavenging activity by ORAC assay. Type of test: functional.

As to `c1ccc2c(c1)nc1[nH]c(-c3ccc4c(c3)CCCC4)cn12`, the outcome in the test with Lymphocyte [1], in the test on Hepa-1c1c7 [3] and with Hepa-1c1c7 [5] was Active. Also, the IC50 in test [2] and in test [6] was more than 50 µg/mL in each case. In addition, in the test with Lymphocyte [4], the Activity came to 17.2 micrometer. Moreover, the inhibition in the test with Hepa-1c1c7 [7] worked out at 26.4%.

On to `Cc1cc[n+](CC(=O)c2ccc3c(c2)CCCC3)cc1.[Br-]`, for which the IC50 in [2] and in test [6] was more than 50 µg/mL throughout. The result in test [8] was Active. Also, in the test with Lymphocyte [4], the Activity was 59.41 micrometer. For the same compound, the inhibition in the test with Hepa-1c1c7 [7] is less than 10%.

For the compound `COC(=O)c1c(C(=O)OC)c2cccc(C)n2c1C(=O)c1ccc2c(c1)CCCC2`, the outcome (in the test on Lymphocyte [1]; in the test on Hepa-1c1c7 [3]; in test [9]) was Active. Besides, the IC50 in test [2] and in [6] was more than 50 µg/mL in each case. In addition, the Activity in the test on Lymphocyte [4] is recorded as 18.3 micrometer. Also, in the test with Hepa-1c1c7 [7], the inhibition was less than 10%.

For `Cc1cccc[n+]1CC(=O)c1ccc2c(c1)CCCC2.[Br-]`, the result (with Lymphocyte [1]; in [8]; in test [10]) was Active. Further, the IC50 in test [2] and in test [6] was more than 50 µg/mL each time. Moreover, the Activity in the test on Lymphocyte [4] was 17.7 micrometer. Besides, the inhibition in the test on Hepa-1c1c7 [7] was less than 10%.

With `COC(=O)c1c(C(=O)OC)c2cc(C)ccn2c1C(=O)c1ccc2c(c1)CCCC2`, the result (in the test on Lymphocyte [1]; in the test on Hepa-1c1c7 [5]; in test [9]) was Active. Further, the IC50 in test [2] and in [6] was more than 50 µg/mL each time. In addition, in the test with Lymphocyte [4], the Activity is 22.8 micrometer. Besides, the inhibition in the test on Hepa-1c1c7 [7] is less than 10%.

In the case of `O=C(C[n+]1ccccc1)c1ccc2c(c1)CCCC2.[Br-]`, the result (in the test on Lymphocyte [1]; in the test on Hepa-1c1c7 [3]; in test [8]; in the test with Hepa-1c1c7 [5]; in [9]; in test [10]) was Active. Moreover, the 50% inhibitory concentration (IC50) in [2] and in [6] was more than 50 µg/mL each time. In addition, in the test with Lymphocyte [4], the Activity is listed as 34.31 micrometer. Also, the inhibition in the test on Hepa-1c1c7 [7] was less than 10%.

On to `COC(=O)c1c(C(=O)OC)c2ccccn2c1C(=O)c1ccc2c(c1)CCCC2`, for which the IC50 in test [2] and in [6] was more than 50 µg/mL in each case. The Activity in the test with Lymphocyte [4] is 36.66 micrometer. The inhibition with Hepa-1c1c7 [7] was less than 10%.
